Experimental data pooled from the literature.
Lines come from different studies, so protocols differ. ≈ marks a conversion by molar mass, not a printed value.

| Structure (SMILES) | target or system | assay | conditions | quantity | value |
| --- | --- | --- | --- | --- | --- |
| CCCn1cnc2ccc(-c3ccc(N4CCC(C)CC4=O)nc3)cc2c1=O (centres unmarked) | HCC827 | cell growth or viability, CCK-8 | 72 h | IC50 | > 10 µM |
| COc1cc(C2=CCCCc3c2ccc(OC)c3OCc2cnc([N+](=O)[O-])n2C)cc(OC)c1OC |  | tubulin polymerisation, inhibitor | 20 min | IC50 | > 20 µM |
| Cc1cccc(NC(=O)Nc2ccc(-c3ccc4ncn(Cc5ccccc5)c(=O)c4c3)cn2)c1 | HCC827 | cell growth or viability, CCK-8 | 72 h | IC50 | 7.31 µM |
| COc1cc(C2=CCCCc3c2ccc(OC)c3OC(C)c2cnc([N+](=O)[O-])n2C)cc(OC)c1OC (centres unmarked) |  | tubulin polymerisation, inhibitor | 20 min | IC50 | > 20 µM |
| Cc1n[nH]c2ccc3nc(-c4ccc(C(=O)NCCN(C)C)cc4)c4c(c3c12)CCCCC4 | HCC827 | cell growth or viability | 72 h | GI50 | 7.12 µM |
| O=C(Nc1cccc2ccccc12)c1ccc(COC(Cn2ccnc2)c2ccc(Cl)cc2Cl)cc1 (centres unmarked) | Nakaseomyces glabratus | microbial growth, broth dilution |  | MIC80 | 8 µg/mL (≈ 15.5 µM) |
| COc1cc(C2=CCCc3c2ccc(OC)c3OC(C)c2ccc([N+](=O)[O-])s2)cc(OC)c1OC (centres unmarked) |  | tubulin polymerisation, inhibitor | 20 min | IC50 | > 20 µM |
| CN(C)CCNC(=O)c1ccc(-c2nc3ccc4[nH]ncc4c3c3c2CCCC3)c(F)c1 | HCC827 | cell growth or viability | 72 h | GI50 | 1.01 µM |
| COc1cc(C2=CCCCc3c2ccc(OC)c3OC(C)c2ccc([N+](=O)[O-])s2)cc(OC)c1OC (centres unmarked) |  | tubulin polymerisation, inhibitor | 20 min | IC50 | > 20 µM |
| CCCCn1cnc2ccc(-c3ccc(NC(=O)NCc4ccccc4)nc3)cc2c1=O | HCC827 | cell growth or viability, CCK-8 | 72 h | IC50 | 0.32 µM |
| Clc1ccc(COC(Cn2ccnc2)c2ccc(Cl)cc2Cl)c(Cl)c1 (centres unmarked) | Nakaseomyces glabratus | microbial growth, broth dilution |  | MIC80 | 0.125 µg/mL (≈ 0.3 µM) |
| CCCn1cnc2ccc(-c3ccc(NC(=O)CC4CCC4)nc3)cc2c1=O | HCC827 | cell growth or viability, CCK-8 | 72 h | IC50 | 1.21 µM |
| O=C(Nc1ccc(C(F)(F)F)cc1)c1ccc(COC(Cn2ccnc2)c2ccc(Cl)cc2Cl)cc1 (centres unmarked) | Nakaseomyces glabratus | microbial growth, broth dilution |  | MIC80 | 0.125 µg/mL (≈ 0.234 µM) |
| Cc1nc(Nc2ncc(C(=O)Nc3c(C)cccc3Cl)s2)cc(N2CC[C@H](O)C2)n1 | OCI-LY19 | cell growth or viability, ATP luminescence | 10 µM, 72 h | inhibition | 9% |
| CC(C)(C)c1cc(NC(=O)Nc2ccc(-c3cn4c(n3)sc3cc(OCCN5CCOCC5)ccc34)cc2)no1 | HCC827 | cell growth or viability | 72 h | GI50 | > 10 µM |
| CCCn1cnc2ccc(-c3ccc(NC(=O)c4ccccc4)nc3)cc2c1=O | HCC827 | cell growth or viability, CCK-8 | 72 h | IC50 | 0.1 µM |
| COc1ccc(NC(=O)c2ccc(COC(Cn3ccnc3)c3ccc(Cl)cc3Cl)cc2)cc1 (centres unmarked) | Nakaseomyces glabratus | microbial growth, broth dilution |  | MIC80 | 0.125 µg/mL (≈ 0.252 µM) |
